Test results taken from ChEMBL document CHEMBL1138009, “3-[3-Fluoro-5-(5-pyridin-2-yl-2H-tetrazol-2-yl)phenyl]-4-methylpyridine: a highly potent and orally bioavailable metabotropic glutamate subtype 5 (mGlu5) receptor antagonist” (Bioorg Med Chem Lett, 2004).

Tests used:
[1] = molecular target: T1, Metabotropic glutamate receptor 5 (Rattus norvegicus, UniProt P31424); assay: Antagonistic activity against Metabotropic glutamate receptor 5 in [Ca2+] flux assay using glutamate (10 uM) as agonist; format: functional
T1 sequence (P31424 whole entry): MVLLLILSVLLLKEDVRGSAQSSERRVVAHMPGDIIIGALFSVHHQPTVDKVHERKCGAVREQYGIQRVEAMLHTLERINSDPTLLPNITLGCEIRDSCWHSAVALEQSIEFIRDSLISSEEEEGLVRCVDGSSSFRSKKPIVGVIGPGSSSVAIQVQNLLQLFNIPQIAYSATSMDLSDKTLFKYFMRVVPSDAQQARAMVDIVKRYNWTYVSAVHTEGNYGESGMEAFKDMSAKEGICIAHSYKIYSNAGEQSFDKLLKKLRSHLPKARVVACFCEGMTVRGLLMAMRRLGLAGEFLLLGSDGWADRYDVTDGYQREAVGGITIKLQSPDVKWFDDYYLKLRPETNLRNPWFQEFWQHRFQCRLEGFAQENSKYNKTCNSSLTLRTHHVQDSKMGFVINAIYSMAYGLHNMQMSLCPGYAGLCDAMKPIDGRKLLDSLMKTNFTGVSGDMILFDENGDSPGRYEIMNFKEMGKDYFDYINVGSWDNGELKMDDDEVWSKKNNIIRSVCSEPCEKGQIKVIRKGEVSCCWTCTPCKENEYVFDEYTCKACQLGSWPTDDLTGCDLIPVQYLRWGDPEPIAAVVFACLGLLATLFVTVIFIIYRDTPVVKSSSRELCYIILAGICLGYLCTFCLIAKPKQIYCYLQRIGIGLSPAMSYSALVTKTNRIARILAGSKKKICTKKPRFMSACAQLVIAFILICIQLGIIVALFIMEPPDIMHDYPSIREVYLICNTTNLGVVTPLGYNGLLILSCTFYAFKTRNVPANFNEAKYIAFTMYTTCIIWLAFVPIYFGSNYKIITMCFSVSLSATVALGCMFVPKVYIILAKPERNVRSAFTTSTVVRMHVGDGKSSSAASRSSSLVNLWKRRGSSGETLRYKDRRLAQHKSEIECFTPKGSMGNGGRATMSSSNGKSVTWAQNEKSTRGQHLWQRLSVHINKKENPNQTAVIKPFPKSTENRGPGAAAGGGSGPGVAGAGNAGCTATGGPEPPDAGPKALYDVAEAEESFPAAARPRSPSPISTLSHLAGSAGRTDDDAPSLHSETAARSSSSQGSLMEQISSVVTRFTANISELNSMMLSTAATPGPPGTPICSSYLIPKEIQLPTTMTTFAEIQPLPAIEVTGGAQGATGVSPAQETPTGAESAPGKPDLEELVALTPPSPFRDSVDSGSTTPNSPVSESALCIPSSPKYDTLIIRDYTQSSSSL
Outline: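 Cell-based high-throughput functional assay; glutamate 10 μM as agonist; antagonism read as change in cytosolic Ca2+ by fluorescence detection; n = 2–4, SD ≈ ±25%.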

[2] = molecular target: T1, Metabotropic glutamate receptor 5; assay: Binding affinity towards Metabotropic glutamate receptor was determined by displacing [3H]3-methoxy-5-(pyridin-2-ylethynyl)pyridine from rat cortical membranes
Outline: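 Radioligand displacement of [3H]-3-methoxy-5-(pyridin-2-ylethynyl)pyridine from rat cortical membranes by test compounds; n = 2–4, SD ≈ ±25%.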

[3] = Plasma clearance i.v. dosing at 2 mg/kg of 50% PEG400/H 20, po dosing at 10 mg/kg; format: ADME, organism-based; conditions: rat, iv, read-out: Clp
[4] = Oral bioavailability after i.v. dosing at 2 mg/kg of 50% PEG400/H 20, po dosing at 10 mg/kg; format: ADME, organism-based; conditions: rat, in vivo
[5] = Half life i.v. dosing at 2 mg/kg of 50% PEG400/H 20, po dosing at 10 mg/kg; format: ADME, organism-based; conditions: rat, in vivo
[6] = Maximum concentration i.v. dosing at 2 mg/kg of 50% PEG400/H 20, po dosing at 10 mg/kg; format: ADME, organism-based; conditions: rat, in vivo
[7] = molecular target: Metabotropic glutamate receptor 5 (Rattus norvegicus) (UniProt P31424); assay: Effective dose against rat Metabotropic glutamate receptor 5 occupancy after i.p. dosing at 10 mg/kg of 50% PEG400/H 20; format: functional, organism-based; set-up: dose 10 mg/kg
Chain of Metabotropic glutamate receptor 5 (Rattus norvegicus) (P31424 21-1203 limits assumed): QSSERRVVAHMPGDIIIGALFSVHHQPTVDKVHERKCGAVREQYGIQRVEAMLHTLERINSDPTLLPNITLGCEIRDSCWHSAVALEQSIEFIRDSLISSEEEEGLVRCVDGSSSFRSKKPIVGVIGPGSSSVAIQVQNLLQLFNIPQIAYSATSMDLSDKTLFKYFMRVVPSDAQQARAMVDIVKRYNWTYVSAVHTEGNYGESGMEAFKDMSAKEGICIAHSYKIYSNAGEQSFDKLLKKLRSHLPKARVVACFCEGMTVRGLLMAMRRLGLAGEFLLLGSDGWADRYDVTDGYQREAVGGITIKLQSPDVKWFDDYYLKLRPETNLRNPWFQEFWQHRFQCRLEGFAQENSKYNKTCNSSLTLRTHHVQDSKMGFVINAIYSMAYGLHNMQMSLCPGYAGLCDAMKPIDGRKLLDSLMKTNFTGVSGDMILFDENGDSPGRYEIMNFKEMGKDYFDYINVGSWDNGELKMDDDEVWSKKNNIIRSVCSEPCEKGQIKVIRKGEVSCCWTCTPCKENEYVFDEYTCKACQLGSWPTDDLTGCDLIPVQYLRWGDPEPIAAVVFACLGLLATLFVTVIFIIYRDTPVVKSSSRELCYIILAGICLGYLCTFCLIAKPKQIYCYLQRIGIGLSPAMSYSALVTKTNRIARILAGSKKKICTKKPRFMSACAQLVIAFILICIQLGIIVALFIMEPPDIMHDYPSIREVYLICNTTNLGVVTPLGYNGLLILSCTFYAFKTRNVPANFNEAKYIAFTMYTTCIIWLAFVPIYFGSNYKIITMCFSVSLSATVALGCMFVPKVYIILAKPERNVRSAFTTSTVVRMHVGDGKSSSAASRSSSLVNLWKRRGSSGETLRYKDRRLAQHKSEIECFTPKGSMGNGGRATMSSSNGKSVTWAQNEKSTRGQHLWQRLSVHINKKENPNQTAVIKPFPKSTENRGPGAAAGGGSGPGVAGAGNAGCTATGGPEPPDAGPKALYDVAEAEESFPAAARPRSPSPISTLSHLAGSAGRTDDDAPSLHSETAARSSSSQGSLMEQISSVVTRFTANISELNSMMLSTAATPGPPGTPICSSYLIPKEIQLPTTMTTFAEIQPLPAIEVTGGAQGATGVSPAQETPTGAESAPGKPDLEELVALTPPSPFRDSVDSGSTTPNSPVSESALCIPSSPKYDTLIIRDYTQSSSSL
Outline: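 Rat receptor occupancy: compound given 10 mg/kg intraperitoneally in 50% PEG 400/H2O, occupancy measured at 1 h; hippocampal and plasma levels also determined at 1 h.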

[8] = Oral bioavailability i.v. dosing at 2 mg/kg of 50% PEG400/H 20, po dosing at 10 mg/kg; format: ADME, organism-based; conditions: rat, in vivo

SMILES | IC50 [1] | Ki [2] | other results
Cc1cccc(-c2cc(F)cc(-n3nnc(-c4ccccn4)n3)c2)c1 | 1.47 µM |  | 
Nc1ccccc1-c1cc(F)cc(-n2nnc(-c3ccccn3)n2)c1 | 0.008 µM | 0.007 µM | 
N#Cc1ccccc1-c1cc(F)cc(-n2nnc(-c3ccccn3)n2)c1 | 0.006 µM | 0.004 µM | 
N#Cc1cc(F)cc(-n2nnc(-c3ccccn3)n2)c1 | 0.004 µM | 0.014 µM | clearance [3]: 17 mL/min/kg; bioavailability [4]: 26%; T1/2 [5]: 2.9 h
Nc1cccnc1-c1cc(F)cc(-n2nnc(-c3ccccn3)n2)c1 | 0.019 µM | 0.031 µM | 
Fc1cc(-c2ccccn2)cc(-n2nnc(-c3ccccn3)n2)c1 | 0.039 µM | 0.095 µM | 
Fc1cc(-c2ccccc2)cc(-n2nnc(-c3ccccn3)n2)c1 | 0.247 µM | 0.053 µM | 
N#Cc1cccc(-c2cc(F)cc(-n3nnc(-c4ccccn4)n3)c2)c1 | 0.253 µM | 0.012 µM | 

Further lines, with some results ahead:

IC50 [1] | Ki [2] | SMILES | other results
0.012 µM | 0.037 µM | Fc1cc(-c2cccnc2)cc(-n2nnc(-c3ccccn3)n2)c1 | 
0.005 µM | 0.002 µM | Cc1ccncc1-c1cc(F)cc(-n2nnc(-c3ccccn3)n2)c1 | clearance [3]: 39 mL/min/kg; Cmax [6]: 900 nM; half-life [5]: 1.6 h; Occupancy [7]: 95; bioavailability [8]: 12%
0.12 µM | 0.023 µM | Cc1ccccc1-c1cc(F)cc(-n2nnc(-c3ccccn3)n2)c1 | 
0.499 µM | 0.272 µM | Cc1cncc(-c2cc(F)cc(-n3nnc(-c4ccccn4)n3)c2)c1 | 
0.108 µM | 0.02 µM | Nc1ccncc1-c1cc(F)cc(-n2nnc(-c3ccccn3)n2)c1 | 
0.063 µM | 0.033 µM | Cc1cnccc1-c1cc(F)cc(-n2nnc(-c3ccccn3)n2)c1 | 
0.031 µM | 0.024 µM | Cc1cccnc1-c1cc(F)cc(-n2nnc(-c3ccccn3)n2)c1 | 
> 3 µM |  | Cc1ccc(-c2cc(F)cc(-n3nnc(-c4ccccn4)n3)c2)cc1 | 
0.057 µM | 0.036 µM | Cc1ccc(-c2cc(F)cc(-n3nnc(-c4ccccn4)n3)c2)cn1 | 
0.956 µM | 0.575 µM | Fc1cc(-c2ccncc2)cc(-n2nnc(-c3ccccn3)n2)c1 | 
0.041 µM | 0.045 µM | Cc1ncccc1-c1cc(F)cc(-n2nnc(-c3ccccn3)n2)c1 | 
